# Source: PubChem BioAssay
# SR-BI uptake up = activators of SR-BI mediated DiI-HDL uptake, primary screen, ldlA[mSR-BI] CHO cells, DiI fluorescence; 3 h; 100 = double the neutral-control signal; activation, % at 12.5 µM; actives 0.096% (n = 320,000);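 active means mean replicate activation of at least 60% and every replicate at or above 60%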;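 further: 0% = median plate neutral-control signal and 100% = twice that signal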
#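 Material: SR-BI-overexpressing, LDLR-lacking CHO cells; schedule: compound exposure 3 h, 37 °C; reagent: DiI-labelled HDL at 10 µg/mL final; technique: bottom-read fluorescence, 550/595 nm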
# SMARCA2 activ = SMARCA2 (BRM) function activators, primary screen, cell-based, luminescence, high throughput; actives 1% (n = 370,000); MG213 cells, MMTV-luciferase reporter, dexamethasone, overnight; activation, % at 9.1 µM; in the data active means activation above about 7.8%;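 further: 0% = vehicle wells and 100% = reference activator wells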
# SR-BI DiI inh = inhibitors of SR-BI mediated HDL lipid uptake, primary screen, ldlA[mSR-BI] cells, fluorescence, single point. ldlA[mSR-BI] CHO cells, DiI-HDL uptake fluorescence, 3 h. Scavenger receptor class B member 1 (Mus musculus), Q61009. inhibition, % at 12.5 µM. actives 0.96% (n = 320,000);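 active means mean replicate inhibition of at least 70% and a set share of replicates each scoring 70 or more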;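 further: 0% = median of neutral control wells and 100% = median of positive control wells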
# Target sequence (Q61009 whole entry, looked up): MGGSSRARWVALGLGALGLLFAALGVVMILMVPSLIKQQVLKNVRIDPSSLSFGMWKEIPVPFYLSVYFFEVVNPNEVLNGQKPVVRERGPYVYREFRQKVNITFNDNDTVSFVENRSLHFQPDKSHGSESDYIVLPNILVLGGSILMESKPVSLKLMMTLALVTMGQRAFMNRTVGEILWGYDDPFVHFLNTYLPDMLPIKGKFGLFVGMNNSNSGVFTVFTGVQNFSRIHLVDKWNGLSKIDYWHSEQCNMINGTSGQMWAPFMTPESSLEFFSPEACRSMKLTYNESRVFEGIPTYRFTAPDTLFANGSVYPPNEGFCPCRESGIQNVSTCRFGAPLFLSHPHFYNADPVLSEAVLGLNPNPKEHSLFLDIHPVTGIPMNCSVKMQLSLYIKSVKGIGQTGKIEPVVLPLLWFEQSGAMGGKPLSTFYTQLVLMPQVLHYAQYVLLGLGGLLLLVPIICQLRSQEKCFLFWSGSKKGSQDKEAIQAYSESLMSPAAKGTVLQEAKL
# Vif imaging = HIV Vif self-association inhibitors, primary screen, imaging, HEK293T, single point | AID 602346, 2012 | actives 0.35% (n = 340,000) | inhibition, % at 7.49 µM | HEK293T cells, Vif self-association by quenched fluorescence, 24 h; in the data active means inhibition above about 50%, passing the limit was not always enough
# H9c2 TAG inh = inhibitors of triacylglycerol accumulation, primary screen, cell-based, uHTS, fluorescence, H9c2; inhibition, % at 12.5 µM; actives 0.66% (n = 230,000); H9c2 cells, Nile Red lipid (TAG) fluorescence; cells loaded with 200 µM oleic acid; AID 651582, 2012;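 active means pattern-corrected inhibition of lipid staining of at least 50% with the nuclear-stain viability signal not falling by more than 50%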;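 further: 0% = DMSO wells and 100% = triacsin C control wells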
# SMARCA2 conf = SMARCA2 (BRM) function activators, confirmation, cell-based, luminescence, triplicate; shares compounds with SMARCA2 activ; MG213 cells, MMTV-luciferase with dexamethasone, overnight; MG213 cells expressing E1A, Rb sequestered; DMSO wells 0%, reference activator 100%; activation, % at 9.1 µM; actives 30% (n = 3,500);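 active means activation above its plate's cutoff, the mean activation of tested wells plus 3 SD, cut at about 7.9% in these data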
# VP16 Luc act = GAL4-VP16 luciferase reporter activation, counter-screen for SMARCA2 (BRM) activator project, cell-based, pG5luc, luminescence, high throughput. HEK293 GAL4-VP16 pG5luc reporter; scaled: DMSO wells 0%, SAHA wells 100%. AID 686939, 2013. shares compounds with SMARCA2 activ. actives 41% (n = 3,500). activation, % at 9.1 µM;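 active means activation above the solvent-only control well mean plus 3 SD, averaged across control plates, cut at about 5.2% in these data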
# The depositor's hits bear a star; x = no result shown; ! = not confirmed by another sample. An excerpt weighted towards active compounds, which were near 2.5% of everything screened.
SMILES,SR-BI uptake up,SMARCA2 activ,SR-BI DiI inh,Vif imaging,H9c2 TAG inh,SMARCA2 conf,VP16 Luc act
Cc1ccc(NC(=O)CCc2c(C)nn(-c3ccc(N4CCCCC4)nn3)c2C)cc1C,-62,6,62,21,x,x,x
COc1ccc(C(=O)N/N=C/c2ccccc2C(=O)O)cc1OC,x,0,x,4,1,x,x
C/C(N)=C(/C#N)C(=O)CSc1n[nH]c(-c2ccccc2Br)n1,-3,8.6*!,3,-3,1,-1,1
C/C(=N\NC(=O)c1ccc(NS(=O)(=O)c2cccs2)cc1)c1ccc(Cl)cc1,-52,9.1*,52,4,x,3,0
O=C(Cn1cncn1)N/N=C/c1cccc(Cl)c1,4,8.3*,-4,2,-2,1,-1
O=S1(=O)N[C@@H](Cc2ccccc2)COc2cc(N3CCCCC3)ccc21,x,-2,x,x,x,x,x
COc1cc2ccccc2cc1C(=O)NC1CCC(C)CC1 (stereo not given),-71,12*,71*,-2,-5,3,7.6*
Cc1cc(-c2cn3ccccc3n2)c(C)n1-c1ccccc1,-26,10*,26,-2,-2,5,8.2*
COc1ccc(-c2noc(CCC(=O)NCCc3cccc(C)c3)n2)cc1,11,-3,-11,-3,x,x,x
C/C(=N\Nc1ccc(Cl)c(C(=O)O)c1)c1ccccn1,30,13*,-30,0,8,3,3
C=CCNC(=O)c1cc(-c2ccc3c(c2)OCO3)on1,6,9.1*,-6,1,x,8.2*,10*
ClCCn1cnc2c(SCc3ccccc3)ncnc21,-2,8.0*,2,2,-22,4,5.2*
CN(C)CC/C=C1\c2ccccc2COc2ccccc21,2,-5,-2,13,3,x,x
CCOC(=O)CN(C(=O)CSc1nnc2c(n1)[nH]c1ccc(F)cc12)c1ccccc1,x,-3,21,-13,-1,x,x
COc1ccc(-n2c(CN3CCN(C)CC3)nc3ccc([N+](=O)[O-])cc3c2=O)c(OC)c1,-15,1,15,21,x,x,x
O=C(c1cc(-c2ccc(Cl)cc2)on1)N1CCCCCC1,-6,10*,6,-3,x,8.1*,9.2*
O=C(c1cc2ccccc2oc1=O)N1CCOCC1,12,8.0*,-12,-3,5,15*,4
O=C(COC(=O)c1cccnc1SCC(=O)NCc1ccccc1)NCc1ccccc1,8,9.1*,-8,0,2,7,2
O=C(Nc1ccccc1OC(F)F)c1ccc(N2CCCC2=O)cc1,x,2,x,2,7,x,x
CCc1ccc(OC)c(S(=O)(=O)NCc2cccs2)c1,-6,-1,6,-1,12,x,x
Cc1ccc(C(=O)Nc2nnc(SCC(=O)N3CCCc4ccccc43)s2)cc1,-13,9.3*,13,-18,-2,4,8.4*
COc1ccc(C2CC(=O)C(c3ccc(Br)cc3)=CN2Cc2ccccc2)cc1 (stereo not given),x,-3,x,x,x,x,x
O=c1c(C(c2ccc(F)cc2)c2c(O)nc3n(c2=O)CCS3)c(O)nc2n1CCS2,28,9.3*,-28,-5,2,5,1
Cc1cc(C(=O)Nc2nc3ccc(S(C)(=O)=O)cc3s2)c(C)o1,-82,10*,82*,15,x,4,5.8*
CCOc1ccccc1/C=N/NC(=O)c1c(C)nc2ccc(Br)cn12,-66,0,66,x,x,x,x
Cc1cc(C(=O)NNC(=O)CCCOc2ccccc2)c(C)o1,16,-1,-16,x,4,x,x
CCC(=O)N/C(N)=N/c1nc(C)c2cc(OC)ccc2n1,7,18*,-7,13,x,35*,13*
